An excerpt weighted towards active compounds, which were near 2% of everything screened.
CXCR6 inh – inhibitors of human CXCR6 receptor; O00574; CHO-K1 PathHunter CXCR6 beta-arrestin, luminescence; inhibition, % at 20 µM; actives 0.36% (n = 360,000); in the data active = inhibition above about 34%, passing the limit was not always enough;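 also: antagonist mode with CXCL16 agonist at 10 nM final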
APJ antagonist – APJ receptor antagonism; P35414; CHO-K1 APJ beta-arrestin complementation, luminescence; inhibition, % at 20 µM; actives 0.32% (n = 330,000); AID 2521;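 active = inhibition above about 40% at 20 µM, limit read from the data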;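 also: cells challenged with 10 nM apelin-13 agonist together with compound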
Target sequence (P35414 whole entry, looked up): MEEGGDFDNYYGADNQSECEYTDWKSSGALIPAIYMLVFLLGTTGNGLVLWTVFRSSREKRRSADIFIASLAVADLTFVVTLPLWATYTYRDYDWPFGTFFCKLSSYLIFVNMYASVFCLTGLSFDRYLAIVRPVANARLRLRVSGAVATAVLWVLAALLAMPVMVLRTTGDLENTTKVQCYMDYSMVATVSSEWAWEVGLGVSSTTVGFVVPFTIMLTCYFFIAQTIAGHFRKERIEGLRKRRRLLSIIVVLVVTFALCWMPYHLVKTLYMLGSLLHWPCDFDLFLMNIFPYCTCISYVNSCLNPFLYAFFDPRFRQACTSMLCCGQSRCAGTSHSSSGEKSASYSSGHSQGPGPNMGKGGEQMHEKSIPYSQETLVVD
CCR6 antag – blocks CCL20-driven beta-arrestin recruitment at human CCR6. actives 0.49% (n = 340,000). CHO-K1 CCR6 PathHunter beta-arrestin, luminescence, CCL20-stimulated. AID 493098. P51684. inhibition, % at 20 µM;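 active = compounds whose inhibition of the agonist-driven luminescence signal at 20 µM reaches about 50%, limit read from the data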;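 also: cells stimulated with CCL20 at 14 nM final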
APJ agonist – agonists of human APJ apelin receptor; CHO-K1 APJ PathHunter beta-arrestin, luminescence; 0% DMSO wells, 100% apelin; activation, % at 20 µM; actives 0.11% (n = 330,000);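 active = activation more than six SD over the plate average, tested at 20 µM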
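Material: engineered CHO-K1 APJ arrestin reporter cells; amount: 1000 CHO-K1 reporter cells seeded per well; incubation: compound stimulation 90 min at 25 °C, detection 60 min; signal: luminescent beta-gal fragment complementation, chemiluminescent substrate; read-out basis: APJ agonist activity; controls: DMSO-only wells as negative, 10 nM Apelin-13 as positive control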
EBI2 block – blocks human EBI2 receptor beta-arrestin signaling | EBI2 beta-arrestin recruitment, luminescence, 7a,25-OHC stimulated | actives 0.81% (n = 360,000) | inhibition, % at 5 µM | P32249; in the data active = inhibition above about 38%;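 also: enzyme fragment complementation signal reports receptor beta-arrestin coupling in cells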
FXN GAA850 act – frataxin GAA850 promoter activation. HEK293 lucGAA850 FXN promoter luciferase reporter, 24 h; percent of 10 µM SAHA response. activation, % at 6 µM. actives 0.56% (n = 360,000). AID 540364;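 active = activation above the average of all compounds screened plus 3 SD, cutoff fixed separately per campaign, cut at about 7.5% in these data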
A number is an active result; i = inactive; nt = no result given.

SMILES | CXCR6 inh | APJ antagonist | CCR6 antag | APJ agonist | EBI2 block | FXN GAA850 act
Cc1ccccc1NC(=O)c1nc(S(C)(=O)=O)ncc1Cl | i | i | i | i | i | 18.1
CCC1c2ccccc2C(=O)C1C(N)=O (centres undefined) | i | nt | i | nt | i | i
C=CS(=O)(=O)c1c2cc(OC)ccc2nc2ccc(OC)cc12 | 48.3 | nt | 77.8 | nt | i | i
CCOC(=O)C1=NNC(C(=O)c2ccc(Cl)cc2)C1c1ccc(OC)cc1 (centres undefined) | i | 65 | i | i | i | i
CC(C)(C)c1nc(CN2CCOCC2)cc(CN2CCOCC2)c1O | i | i | i | i | i | i
CCOc1cccc(C(=O)NNC(=O)C2C3C=CC(C3)C2C(=O)O)c1 (centres undefined) | i | i | i | i | i | i
O=[N+]([O-])c1ccc2c(c1Nc1ccccc1)=NC1(CCCCC1)N=2 | i | i | i | i | 66.5 | i
CCOC(=O)C1CCCN(C(=O)c2ccc(-c3ccccc3)cc2)CC1 (centres undefined) | i | nt | nt | nt | i | i
NC(=O)C1(N2CCCCC2)CCN(C(=O)c2cc(COc3c(F)cccc3F)on2)CC1 | i | nt | nt | nt | i | i
CCOC(=O)COc1ccc(/C=C/[N+](=O)[O-])c(OCC(=O)OCC)c1 | i | i | 55 | i | i | i
O=C(Nc1ccccc1N1CCOCC1)c1ccc(Br)o1 | i | i | 51 | i | i | i
COc1ccc(NC(=O)c2nc(S(=O)(=O)Cc3cccc(C)c3)ncc2Cl)c(OC)c1 | i | i | i | i | 49.5 | i
Cc1ccc2c(c1)C(=O)C(=O)N2CCCOc1ccccc1C | i | i | i | i | i | i
COc1ccccc1N1CCN(C(=O)c2cc(C)on2)CC1 | i | i | i | i | i | i
CCOC(=O)C1(Cc2ccc(Cl)cc2)CCN(C(=O)CCc2cnccn2)CC1 | i | i | 62.0 | i | i | i
OC(COc1ccccc1)CN1CCCCC1 (centres undefined) | i | nt | i | nt | i | i
COCCN(CC(=O)NC1CCCCC1)C(=O)/C=C/C(=O)c1ccc(OC)cc1O | 61.7 | nt | 64.7 | nt | i | i
Cc1cccc(C)c1NC(=O)C1(C)CSCC(=O)N1CCc1c[nH]c2ccccc12 (centres undefined) | nt | nt | nt | nt | i | nt
Cc1cc2oc(=O)cc(Cn3ncc(Cl)c(Cl)c3=O)c2cc1Cl | i | i | i | i | 50.2 | i
O=C(OCC(=O)c1ccc(S(=O)(=O)N2CCCC2)cc1)C1=COCCO1 | i | i | 53.2 | i | i | i
Cc1cc(NC(=O)Nc2ccc(F)c(Cl)c2)no1 | i | i | i | i | i | i
C[C@@H]1CN([C@@H](C)CO)C(=O)CCCn2nncc2CO[C@H]1CN(C)C(=O)c1ccc2ccn(C)c2c1 | i | nt | nt | nt | i | i
CC1=NN(C(=O)c2ccccc2Cl)C(O)(c2ccccc2)C1 (centres undefined) | i | i | i | i | i | i
COc1ccc(/C=C2\CN(Cc3ccccc3)C/C(=C\c3ccc(OC)c(O)c3)C2=O)cc1O | 51.6 | i | i | i | i | i
Cc1cc(/C=N/n2c(COc3ccccc3C)nc3ccccc3c2=O)c(O)c([N+](=O)[O-])c1 | i | i | 58.5 | i | i | i
SMILES | CXCR6 inh | APJ antagonist | CCR6 antag | APJ agonist | EBI2 block | FXN GAA850 act
Cc1cccc(CS(=O)(=O)c2nnc([C@H](Cc3ccccc3)NC(=O)OC(C)(C)C)o2)c1 | 61.1 | i | 90.7 | i | i | i
O=C(C[n+]1cccc(/C=N/O)c1)NC(=O)Nc1ccccc1 | i | nt | nt | nt | i | nt
COC(=O)c1cc(=O)n(Cc2ccc3c(c2)OCO3)c(=Nc2ccc(F)c(Cl)c2)s1 | i | i | i | i | 63.9 | i
Cc1ccc(C(=O)Nc2ccccc2C(=O)NCc2ccco2)cc1 | i | i | i | i | i | i
Cc1ccc(C(=O)OCC(=O)c2ccc(S(=O)(=O)N3CCCCC3)cc2)o1 | i | i | 52.7 | i | i | i
C[C@H]1CN([C@@H](C)CO)C(=O)CCCn2cc(nn2)CO[C@@H]1CN(C)C(=O)Oc1ccccc1 | i | nt | nt | nt | i | nt
C=CCn1c(Sc2ncc([N+](=O)[O-])s2)n[nH]c1=O | 42.4 | i | 56.3 | i | i | i
Cc1ccc(Nc2nnc(SCC(=O)NCC3CCCO3)s2)cc1C (centres undefined) | i | i | i | i | i | i
